Assay results reported in ChEMBL document CHEMBL3351699, “Diarylthiazole: an antimycobacterial scaffold potentially targeting PrrB-PrrA two-component system” (J Med Chem, 2014).
Values after ≈ are worked out from the molar mass of the structure shown. Active and inactive are the calls of the source. No cut-off for these calls is given here.

Key:
[1] = system: Mycobacterium tuberculosis; experiment: Induction of anaerobic state electron transport chain maintenance related gene expression in Mycobacterium tuberculosis H37Rv ATCC 27294 at 7.5 ug/mL incubated for 4 hrs by DNA microarray analysis; format: functional, organism-based
Outline: (§1)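 Total RNA was isolated from compound-treated Mtb cultures and hybridised on DNA microarrays, with RNA from an untreated Mtb culture as the control.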

[2] = system: Mycobacterium tuberculosis; experiment: Induction of prrB gene expression in Mycobacterium tuberculosis H37Rv ATCC 27294 at 7.5 ug/mL incubated for 4 hrs by DNA microarray analysis; format: functional
Outline: (§2)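 Total RNA was isolated from treated Mtb cells and analysed by DNA microarray. RNA from an untreated Mtb culture served as the control, and expression was reported as mean fold change relative to that untreated control.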

[3] = system: Mycobacterium tuberculosis; experiment: Antimicrobial activity against Mycobacterium tuberculosis H37Rv ATCC 27294 infected in human THP1 cells assessed as reduction in bacterial count at 2 times MIC relative to untreated control; format: functional, THP-1
[4] = system: Mycobacterium tuberculosis; experiment: Reduction in RNA polymerase subunits gene expression in Mycobacterium tuberculosis H37Rv ATCC 27294 at 7.5 ug/mL incubated for 4 hrs by DNA microarray analysis; format: functional, organism-based; outline: as §1
[5] = system: Mycobacterium tuberculosis; experiment: Bactericidal activity against Mycobacterium tuberculosis H37Rv ATCC 27294 after 5 days by microdilution method; format: functional; conditions: H37Rv ATCC 27294, 120 h
[6] = system: Mycobacterium tuberculosis; experiment: Induction of cytochrome ubiquinol oxidase gene expression in Mycobacterium tuberculosis H37Rv ATCC 27294 at 7.5 ug/mL incubated for 4 hrs by DNA microarray analysis; format: functional, organism-based; outline: as §1
[7] = system: Mycobacterium tuberculosis; experiment: Reduction in ribosomal protein synthesis related gene expression in Mycobacterium tuberculosis H37Rv ATCC 27294 at 7.5 ug/mL incubated for 4 hrs by DNA microarray analysis; format: functional, organism-based; outline: as §1
[8] = system: Mycobacterium tuberculosis; experiment: Induction of nitrate reductase gene expression in Mycobacterium tuberculosis H37Rv ATCC 27294 at 7.5 ug/mL incubated for 4 hrs by DNA microarray analysis; format: functional, organism-based; outline: as §1
[9] = system: Mycobacterium tuberculosis; experiment: Induction of oxido-reductases gene expression in Mycobacterium tuberculosis H37Rv ATCC 27294 at 7.5 ug/mL incubated for 4 hrs by DNA microarray analysis; format: functional, organism-based; outline: as §1
[10] = system: Mycobacterium tuberculosis; experiment: Antimicrobial activity against Mycobacterium tuberculosis H37Rv ATCC 27294 assessed as growth inhibition after 5 days by microdilution method; format: functional; conditions: H37Rv ATCC 27294, 120 h
[11] = system: Mycobacterium tuberculosis; experiment: Induction of prrA gene expression in Mycobacterium tuberculosis H37Rv ATCC 27294 at 7.5 ug/mL incubated for 4 hrs by DNA microarray analysis; format: functional; outline: as §2
[12] = system: Mycobacterium tuberculosis; experiment: Reduction in aminoacyl t-RNA synthetases gene expression in Mycobacterium tuberculosis H37Rv ATCC 27294 at 7.5 ug/mL incubated for 4 hrs by DNA microarray analysis; format: functional, organism-based; outline: as §1
[13] = system: Mycobacterium tuberculosis; experiment: Reduction in protein synthesis related gene expression in Mycobacterium tuberculosis H37Rv ATCC 27294 at 7.5 ug/mL incubated for 4 hrs by DNA microarray analysis; format: functional, organism-based; outline: as §1
[14] = system: Mycobacterium tuberculosis; experiment: Antimicrobial activity against Mycobacterium tuberculosis H37Rv ATCC 27294 assessed as reduction in bacterial count relative to untreated control; format: functional
Outline: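 About 10⁶ Mtb cells/mL exposed to compound for 10 days; viable count read as Log₁₀ CFU/mL reduction versus untreated controls.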

[15] = system: Mycobacterium tuberculosis; experiment: Induction of fumarate reductase gene expression in Mycobacterium tuberculosis H37Rv ATCC 27294 at 7.5 ug/mL incubated for 4 hrs by DNA microarray analysis; format: functional, organism-based; outline: as §1
[16] = system: Mycobacterium tuberculosis; experiment: Induction of fatty acid metabolism related gene expression in Mycobacterium tuberculosis H37Rv ATCC 27294 at 7.5 ug/mL incubated for 4 hrs by DNA microarray analysis; format: functional, organism-based; outline: as §1
[17] = molecular target: T1, Enoyl-[acyl-carrier-protein] reductase [NADH] (Mycobacterium tuberculosis, UniProt P9WGR1); experiment: Inhibition of Mycobacterium tuberculosis InhA using NADH and dodecyl coA substrate by LC-MS/MS method
T1 sequence (P9WGR1 whole entry): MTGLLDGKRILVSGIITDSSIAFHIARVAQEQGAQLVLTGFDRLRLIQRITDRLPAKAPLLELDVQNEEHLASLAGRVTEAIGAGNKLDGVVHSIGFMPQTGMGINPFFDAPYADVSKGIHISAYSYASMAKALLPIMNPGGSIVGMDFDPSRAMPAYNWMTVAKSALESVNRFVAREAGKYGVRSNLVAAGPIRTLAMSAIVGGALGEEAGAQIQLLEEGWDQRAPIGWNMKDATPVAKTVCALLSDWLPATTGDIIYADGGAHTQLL

[18] = system: Mycobacterium tuberculosis; experiment: Ratio of MBC for Mycobacterium tuberculosis H37Rv ATCC 27294 to MIC for Mycobacterium tuberculosis H37Rv ATCC 27294; format: functional
[19] = system: Mycobacterium tuberculosis; experiment: Reduction in sigma factors gene expression in Mycobacterium tuberculosis H37Rv ATCC 27294 at 7.5 ug/mL incubated for 4 hrs by DNA microarray analysis; format: functional, organism-based; outline: as §1
[20] = Solubility of the compound; format: physicochemical
[21] = system: Mycobacterium tuberculosis; experiment: Reduction in RNA metabolism related gene expression in Mycobacterium tuberculosis H37Rv ATCC 27294 at 7.5 ug/mL incubated for 4 hrs by DNA microarray analysis; format: functional, organism-based; outline: as §1

For `CCCc1cc(-c2nc(-c3ccncc3)cs2)ccn1`, which Activity [1] is on record?
The Activity was “Active”.

And the “fold change (FC)” value [2]?
Its value is 0.7.

And the log10CFU/ml [3]?
The log10CFU/ml was 1.5.

And the Activity [4]?
The Activity was “Active”.

What about the MBC [5] of the same compound?
The MBC was 0.8 µg/mL (≈ 2.84 µM).

What about the Activity [6] of the same compound?
The Activity was “Active”.

And the Activity [7]?
Its Activity is “Active”.

What about the Activity [8] of the same compound?
The Activity was “Active”.

What about the Activity [9] of the same compound?
The Activity was “Active”.

And the MIC80 [10]?
The MIC80 was 0.4 µg/mL (≈ 1.42 µM).

And the “fold change (FC)” value [11]?
Its value is 0.7.

What about the Activity [12] of the same compound?
The Activity was “Active”.

What about the Activity [13] of the same compound?
Its Activity is “Active”.

And the log10CFU/ml [14]?
The log10CFU/ml was 3.

What about the Activity [15] of the same compound?
Its Activity is “Active”.

And the Activity [16]?
Its Activity is “Active”.

And the IC50 [17]?
The IC50 was over 50 µM.

And the Ratio [18]?
The Ratio was 2.

And the Activity [19]?
The Activity was “Active”.

And the solubility [20]?
The solubility was 91.5 µM (≈ 25.7 µg/mL).

And the Activity [21]?
The Activity was “Active”.
